In ChEMBL document CHEMBL2169746, “Design, synthesis, and antitumor evaluation of 2,4,6-triaryl pyridines containing chlorophenyl and phenolic moiety” (Eur J Med Chem, 2012) one finds inhibition and IC50 data, which are given here for 18 molecules.

By inhibition is commonly meant the change of the read-out against control, counted positive when it falls. One may read the IC50 as the midpoint of a concentration-inhibition curve. Lower therefore signals higher potency.

The target of assay [1] is DNA topoisomerase 2-alpha (Homo sapiens) (UniProt P11388). The experiment in a line: Inhibition of human DNA topoisomerase-2alpha-mediated relaxation of supercoiled pBR322 at 100 uM after 30 mins using ethidium bromide staining by agarose gel electrophoresis. The gist of the method:
(§1)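 200 ng supercoiled pBR322 with 1 unit human topo IIα, with or without compound. Buffer was 10 mM Tris-HCl pH 7.9, 50 mM NaCl, 5 mM MgCl₂, 1 mM EDTA, 1 mM ATP and bovine serum albumin. Incubated 30 min at 30 °C, stopped with EDTA. Products run on 1% agarose gel, 25 V, 4 h, TAE buffer. Compound stocks 20 mM in DMSO.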

In assay [2] the target is T1, DNA topoisomerase 1 (Homo sapiens) (UniProt P11387).
T1 sequence (whole entry): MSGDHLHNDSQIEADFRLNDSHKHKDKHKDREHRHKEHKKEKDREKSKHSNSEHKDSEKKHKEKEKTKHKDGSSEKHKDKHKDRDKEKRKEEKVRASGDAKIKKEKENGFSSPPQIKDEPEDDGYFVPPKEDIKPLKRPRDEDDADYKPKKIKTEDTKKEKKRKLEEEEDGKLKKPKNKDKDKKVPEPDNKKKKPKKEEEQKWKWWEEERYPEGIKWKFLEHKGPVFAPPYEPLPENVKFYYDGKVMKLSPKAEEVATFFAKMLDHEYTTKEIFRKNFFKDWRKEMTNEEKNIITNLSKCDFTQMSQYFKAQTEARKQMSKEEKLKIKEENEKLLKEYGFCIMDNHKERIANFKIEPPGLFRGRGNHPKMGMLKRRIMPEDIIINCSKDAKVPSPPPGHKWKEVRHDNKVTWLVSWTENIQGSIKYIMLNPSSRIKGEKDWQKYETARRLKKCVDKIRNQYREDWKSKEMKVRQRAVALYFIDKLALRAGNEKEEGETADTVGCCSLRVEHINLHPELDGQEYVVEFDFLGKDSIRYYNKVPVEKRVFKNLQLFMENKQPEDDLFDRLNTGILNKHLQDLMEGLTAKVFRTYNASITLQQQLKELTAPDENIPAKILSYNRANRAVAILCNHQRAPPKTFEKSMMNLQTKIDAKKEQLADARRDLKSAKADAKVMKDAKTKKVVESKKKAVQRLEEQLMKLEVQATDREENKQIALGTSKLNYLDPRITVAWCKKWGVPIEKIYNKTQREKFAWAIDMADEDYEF
The experiment in a line: Inhibition of recombinant human DNA topoisomerase-1-mediated relaxation of supercoiled pBR322 at 100 uM after 30 mins using ethidium bromide staining by agarose gel electrophoresis. The gist of the method: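 Compounds from 20 mM DMSO stocks. 100 ng pBR322 plasmid DNA with 1 unit recombinant human topo I, with or without compound, 37 °C for 30 min. Relaxation buffer was 10 mM Tris-HCl pH 7.9, 150 mM NaCl, 0.1% BSA, 1 mM spermidine. Relaxation of supercoiled DNA assessed by gel imaging.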

Assay [3] relates to DU-145. Briefly: Cytotoxicity against human DU145 cells after 2 days by cell counting kit-8 analysis. The note with it: DU-145, 48 h. It counts as functional, cell-based. The gist of the method: (§2)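 Cells grown per supplier's instructions, seeded at 2-4 × 10⁴ cells/well and incubated overnight in medium with 10% FBS at 37 °C, 5% CO₂. On day 2, after 4 h FBS starvation, medium was replaced with medium containing graded compound concentrations. Absorbance read at 450 nm. IC50 from a four-parameter logistic fit. Three independent experiments in triplicate, mean ± S.D.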
(Tetrazolium assays rely on reduction of a dye to a coloured formazan, in cell work by metabolically active cells.)

Assay [4] concerns HCT-15. The experiment in a line: Cytotoxicity against human HCT15 cells after 2 days by cell counting kit-8 analysis. It counts as functional, cell-based. The note with it: HCT-15, 48 h. The gist of the method:
as §2

The subject of assay [5] is T47D. Briefly: Cytotoxicity against human T47D cells after 2 days by cell counting kit-8 analysis. It is filed as functional, cell-based. Conditions: 48 h. The gist of the method:
as §2

The target in assay [6] is DNA topoisomerase 2-alpha (Homo sapiens) (UniProt P11388). The experiment in a line: Inhibition of human DNA topoisomerase-2alpha-mediated relaxation of supercoiled pBR322 at 20 uM after 30 mins using ethidium bromide staining by agarose gel electrophoresis. The gist of the method:
as §1

Assay [7] concerns HEK293. The experiment in a line: Cytotoxicity against human HEK293 cells after 2 days by cell counting kit-8 analysis. The note with it: HEK293, 48 h. It is filed as cell-based. The gist of the method: as §2

Chain of DNA topoisomerase 2-alpha (Homo sapiens) (P11388 whole entry): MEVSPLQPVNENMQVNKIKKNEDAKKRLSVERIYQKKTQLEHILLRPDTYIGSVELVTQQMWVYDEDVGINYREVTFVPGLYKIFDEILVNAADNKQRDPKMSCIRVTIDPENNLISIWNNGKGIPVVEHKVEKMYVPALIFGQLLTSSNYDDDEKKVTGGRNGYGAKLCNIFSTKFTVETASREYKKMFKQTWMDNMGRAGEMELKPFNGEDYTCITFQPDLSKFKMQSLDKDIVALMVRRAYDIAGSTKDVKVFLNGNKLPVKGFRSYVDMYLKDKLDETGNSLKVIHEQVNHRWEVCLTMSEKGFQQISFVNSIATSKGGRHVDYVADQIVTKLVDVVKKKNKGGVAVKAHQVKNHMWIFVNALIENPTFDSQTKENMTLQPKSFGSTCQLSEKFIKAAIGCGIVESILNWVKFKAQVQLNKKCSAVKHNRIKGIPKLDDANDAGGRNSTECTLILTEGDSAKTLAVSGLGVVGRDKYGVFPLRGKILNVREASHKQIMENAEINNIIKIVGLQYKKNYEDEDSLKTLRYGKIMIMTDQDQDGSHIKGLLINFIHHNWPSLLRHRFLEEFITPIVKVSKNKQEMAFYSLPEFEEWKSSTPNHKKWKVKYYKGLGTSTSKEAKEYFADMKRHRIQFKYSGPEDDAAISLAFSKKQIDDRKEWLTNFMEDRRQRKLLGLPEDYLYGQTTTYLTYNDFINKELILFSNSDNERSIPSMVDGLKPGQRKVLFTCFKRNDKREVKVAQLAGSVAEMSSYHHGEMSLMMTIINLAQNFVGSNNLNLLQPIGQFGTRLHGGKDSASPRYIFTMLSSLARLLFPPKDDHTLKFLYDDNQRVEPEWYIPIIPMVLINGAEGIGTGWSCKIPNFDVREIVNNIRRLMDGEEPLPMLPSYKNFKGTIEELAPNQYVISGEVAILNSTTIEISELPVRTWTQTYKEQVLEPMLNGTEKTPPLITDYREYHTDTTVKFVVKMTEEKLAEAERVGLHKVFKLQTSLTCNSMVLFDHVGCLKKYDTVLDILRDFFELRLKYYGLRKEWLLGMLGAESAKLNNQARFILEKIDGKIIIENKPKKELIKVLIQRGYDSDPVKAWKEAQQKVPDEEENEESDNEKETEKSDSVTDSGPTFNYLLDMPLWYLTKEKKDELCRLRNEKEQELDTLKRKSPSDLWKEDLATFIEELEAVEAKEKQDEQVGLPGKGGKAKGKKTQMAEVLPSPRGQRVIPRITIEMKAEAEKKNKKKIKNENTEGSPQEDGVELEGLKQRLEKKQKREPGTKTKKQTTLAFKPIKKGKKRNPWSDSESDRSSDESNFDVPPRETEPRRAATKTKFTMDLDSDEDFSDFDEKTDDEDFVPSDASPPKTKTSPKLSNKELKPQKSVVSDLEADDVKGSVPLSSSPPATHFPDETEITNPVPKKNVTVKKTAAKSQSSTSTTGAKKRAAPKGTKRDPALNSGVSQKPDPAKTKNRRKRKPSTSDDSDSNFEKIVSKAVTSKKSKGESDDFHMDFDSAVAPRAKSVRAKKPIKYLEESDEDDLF

In the case of `Oc1cccc(-c2cc(-c3ccncc3)nc(-c3cccc(Cl)c3)c2)c1`, the inhibition in assay [1] turned out to be 13.9%; in assay [2], 0%.
On to `Oc1ccc(-c2cc(-c3ccsc3)nc(-c3ccccc3Cl)c2)cc1`, for which the IC50 in assay [3] is 3.89 µM; in assay [4], 5.83 µM; in assay [5] it was 6.11 µM; in assay [7], 5.93 µM. Moreover, the results for the inhibition in assay [6], in assay [1] and in assay [2] were 29.2%, 80.5% and 4.1%, respectively.
On to `Oc1cccc(-c2cc(-c3cccnc3)nc(-c3ccccc3Cl)c2)c1`, for which the inhibition in assay [1] and in assay [2] was 0% each time.
For `Oc1ccc(-c2cc(-c3ccc(Cl)cc3)nc(-c3cccnc3)c2)cc1`, the IC50 was found to be 22.8 µM in assay [3], 20.7 µM in assay [4], 29.3 µM in assay [5] and 27.4 µM in assay [7]. Besides, the inhibition turned out to be 11.9% in assay [6], 59.1% in assay [1] and 18.8% in assay [2].
On to `Oc1ccc(-c2cc(-c3ccncc3)nc(-c3ccc(Cl)cc3)c2)cc1`, for which the inhibition in assay [1] came out at 2.4%; in assay [2], 5.9%.
Turning to `COc1cccc2c1C(=O)c1c(O)c3c(c(O)c1C2=O)C[C@@](O)(C(=O)CO)C[C@@H]3O[C@H]1C[C@H](N)[C@H](O)[C@H](C)O1` [DOXORUBICIN], the half-inhibitory concentration (IC50) turned out to be 1.1 µM in assay [3], 1.03 µM in assay [4], 1.05 µM in assay [5] and 1.34 µM in assay [7].
Take `Oc1cccc(-c2cc(-c3ccsc3)nc(-c3ccccc3Cl)c2)c1`: the concentration for half-maximal inhibition (IC50) in assay [3] worked out at 1.97 µM; in assay [4], 2.5 µM; in assay [5], 2.44 µM; in assay [7] it was 2.72 µM. For the same molecule, the figures for the inhibition in assay [6], in assay [1] and in assay [2] were 15.7%, 77.1% and 0%, respectively.
Consider `Oc1ccc(-c2cc(-c3ccc(Cl)cc3)nc(-c3ccco3)c2)cc1`, for which the IC50 in assay [3] is 7.28 µM; in assay [4], 7.02 µM; in assay [5], 6.26 µM; in assay [7] it was 5.72 µM. For the same molecule, the inhibition came out at 36.2% in assay [6], 84.1% in assay [1] and 15.8% in assay [2].
Regarding `Oc1ccc(-c2cc(-c3ccncc3)nc(-c3cccc(Cl)c3)c2)cc1`, the inhibition was 0% in assay [1] and 29.2% in assay [2].
With `Oc1ccc(-c2cc(-c3ccncc3)nc(-c3ccccc3Cl)c2)cc1`, the inhibition in assay [1] was 0%; in assay [2], 9.9%.
With `Oc1cccc(-c2cc(-c3ccccn3)nc(-c3ccccc3Cl)c2)c1`, the inhibition in assay [1] is 19.1%; in assay [2], 0%.
For the molecule `CC[C@@]1(O)C(=O)OCc2c1cc1n(c2=O)Cc2cc3ccccc3nc2-1` [CAMPTOTHECIN], the IC50 was found to be 1.06 µM in assay [3], 1.38 µM in assay [4], 1.53 µM in assay [5] and 1.01 µM in assay [7].
Regarding `Oc1ccc(-c2cc(-c3cccnc3)nc(-c3ccccc3Cl)c2)cc1`, the figures for the inhibition in assay [1] and in assay [2] were 0% and 0.9%, respectively.
On to `COc1cc([C@@H]2c3cc4c(cc3[C@@H](O[C@@H]3O[C@@H]5CO[C@@H](C)O[C@H]5[C@H](O)[C@H]3O)[C@H]3COC(=O)[C@H]23)OCO4)cc(OC)c1O` [ETOPOSIDE], for which the IC50 in assay [3] was 1.21 µM; in assay [4] it was 1.17 µM; in assay [5], 2.39 µM; in assay [7] it was 1.21 µM. For the same molecule, the inhibition in assay [6] was found to be 20%.
`Oc1ccc(-c2cc(-c3ccccn3)nc(-c3ccccc3Cl)c2)cc1`: the inhibition in assay [1] amounted to 21.1%; in assay [2], 5.2%.
Take `Oc1cccc(-c2cc(-c3cccnc3)nc(-c3cccc(Cl)c3)c2)c1`: the inhibition was found to be 0% in assay [1] and 27.6% in assay [2].
For `Oc1cccc(-c2cc(-c3ccncc3)nc(-c3ccccc3Cl)c2)c1` the same measures were 0.7% and 0%.
As for `Oc1cccc(-c2cc(-c3cccc(Cl)c3)nc(-c3ccccn3)c2)c1`, the values for the inhibition in assay [1] and in assay [2] were 2.4% and 0.4%, respectively.
